For one compound, inhibition results are on record in ChEMBL document CHEMBL5715938, “The protein kinase Cbeta-selective inhibitor, Enzastaurin (LY317615.HCl), suppresses signaling through the AKT pathway, induces apoptosis, and suppresses growth of human colon cancer and glioblastoma xenografts” (Cancer Res, 2005).

The test deals with Glycogen synthase kinase-3 beta (Homo sapiens) (UniProt P49841). Description: Inhibition of GSK3beta phosphorylation at serine 9 residue in human HCT-116 cells at 1 micromol/L by Western blotting analysis. Type of test: cell-based. Conditions: dose 1.0 µmol/L, time <= 4.0 hrs. In a few lines:
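Cultured tumor cells treated with 1 μmol/L drug; lysates in cell extraction buffer with protease inhibitors, western blotted with phospho-specific antibodies (pGSK3β Ser9, pAKT Thr308, phospho-ERK) alongside total GSK3β/AKT.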

The source made the active and inactive calls. No cut-off for these calls is given here.

Glycogen synthase kinase-3 beta (Homo sapiens), sequence (P49841 whole entry, looked up): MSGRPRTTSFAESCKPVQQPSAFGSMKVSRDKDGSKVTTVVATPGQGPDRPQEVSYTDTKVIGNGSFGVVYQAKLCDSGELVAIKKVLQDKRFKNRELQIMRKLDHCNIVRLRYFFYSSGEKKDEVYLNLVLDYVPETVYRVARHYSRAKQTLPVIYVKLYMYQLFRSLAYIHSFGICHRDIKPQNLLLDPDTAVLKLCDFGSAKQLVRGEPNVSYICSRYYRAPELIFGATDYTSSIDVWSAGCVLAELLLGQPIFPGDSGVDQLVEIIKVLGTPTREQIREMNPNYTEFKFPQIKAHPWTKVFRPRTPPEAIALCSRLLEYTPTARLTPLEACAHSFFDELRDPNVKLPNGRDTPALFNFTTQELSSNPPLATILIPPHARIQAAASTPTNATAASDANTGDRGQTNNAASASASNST

Take `CO[C@@H]1[C@H](N(C)C(=O)c2ccccc2)C[C@H]2O[C@]1(C)n1c3ccccc3c3c4c(c5c6ccccc6n2c5c31)C(=O)NC4`: the inhibition result was “Active”.
